Experimental data as given in article PMC2911665 (The Journal of Cell Biology, 2010).
Where a SMILES comes first, the peptide text is derived from it. The star is where a group is joined. Cbz = O=C(OCc1ccccc1)*

B1: Par-4: prostate apoptosis response protein 4, SPSB binding partner containing ELNNNL (human) (protein, UniProt Q96IZ0 1-340, looked up)
PRKC apoptosis WT1 regulator …: MATGGYRTSSGLGGSTTDFLEEWKAKREKMRAKQNPPGPAPPGGGSSDAAGKPPAGALGTPAAAAANELNNNLPGGAPAAPAVPGPGGVNCAVGSAMLTRAAPGPRRSEDEPPAASASAAPPPQRDEEEPDGVPEKGKSSGPSARKGKGQIEKRKLREKRRSTGVVNIPAAECLDEYEDDEAGQKERKREDAITQQNTIQNEAVNLLDPGSSYLLQEPPRTVSGRYKSTTSVSEEDVSSRYSRTDRSGFPRYNRDANVSGTLVSSSTLEKKIEDLEKEVVRERQENLRLVRLMQDKEEMIGKLKEEIDLLNRDLDDIEDENEQLKQENKTLLKVVGQLTR

Tested on: iNOS degradation in Spsb2T/+ BMDMs
Assay: iNOS degradation in Spsb2T/+ BMDMs after LPS/IFN-γ stimulation and wash
Format: cell-based, mouse
Conditions: 10 µM MG-132 in fresh medium after wash
How it was run: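 Bone marrow macrophages (>95% CD11b+ after 6 d culture) from littermate controls, SPSB2-transgenic or SOCS-box-deleted transgenic mice, stimulated overnight with LPS/IFN-γ or left unstimulated. Washed, refed with medium ±10 µM MG-132 (proteasome inhibitor), lysed at set times after wash. Lysates run on SDS-PAGE, blotted with anti-iNOS, peroxidase secondary and ECL. Membranes stripped (0.1 M Gly, pH 2.9) and reprobed for tubulin as loading control.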
For `CC(C)C[C@@H](C=O)NC(=O)[C@H](CC(C)C)NC(=O)[C@H](CC(C)C)NC(=O)OCc1ccccc1` [MG-132] (Cbz-Leu-Leu-Leu-aldehyde), the “effect on enhanced iNOS degradation” value was “abrogated”.

Target: SPSB1
Assay: not given
Conditions: SPSB1 binding to Par-4; ref Woo et al., 2006; cited from earlier work
For B1, the Kd is given as 146 nM.

Target: SPSB2
Assay: not given
Conditions: SPSB2 binding to Par-4; ref Woo et al., 2006; cited from earlier work
For B1, the Kd is listed as 4700 nM.

Target: T1, Y120A-SPSB2 (12–224) (mouse, UniProt O88838 12-224, Y120A)
T1 sequence (looked up): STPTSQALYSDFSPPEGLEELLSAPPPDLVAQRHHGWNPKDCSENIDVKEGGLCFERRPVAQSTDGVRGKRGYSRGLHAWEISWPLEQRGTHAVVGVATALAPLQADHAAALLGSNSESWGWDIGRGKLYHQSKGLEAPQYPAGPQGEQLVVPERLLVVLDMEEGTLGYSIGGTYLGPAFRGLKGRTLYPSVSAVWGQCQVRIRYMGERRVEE
Assay: ITC
Conditions: not given
In the case of Ac-KEEKDINNNVKKT-NH2 [iNOS N-terminal peptide, wild type (Ac-KEEKDINNNVKKT-NH2)], the “fold reduction of affinity against wild-type SPSB2 (12–224)” value is reported as roughly 5000 fold.

Target: T2, SPSB2 SPRY domain (residues 12–224) (mouse, UniProt O88838 12-224)
T2 sequence (looked up): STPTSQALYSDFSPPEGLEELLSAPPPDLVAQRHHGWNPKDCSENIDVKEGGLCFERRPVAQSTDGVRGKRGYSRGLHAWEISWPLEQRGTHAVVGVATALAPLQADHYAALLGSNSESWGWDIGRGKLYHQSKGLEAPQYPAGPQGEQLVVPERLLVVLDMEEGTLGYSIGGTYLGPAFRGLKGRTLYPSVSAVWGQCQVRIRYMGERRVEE
Assay: ITC
Conditions: not given
Molecule Ac-KEEKDINNNVKKT-NH2 [iNOS N-terminal peptide, wild type (Ac-KEEKDINNNVKKT-NH2)] has a Kd of 13.3 ± 3 nM. For Ac-KEEKDIANNVKKT-NH2 [iNOS N-terminal peptide G (Ac-KEEKDIANNVKKT-NH2)], the Kd was 17200 nM. Ac-KEEKDANNNVKKT-NH2 [iNOS N-terminal peptide F (Ac-KEEKDANNNVKKT-NH2)] showed a Kd of 23.5 ± 9.9 nM. Ac-KEEKDINNNAKKT-NH2 [iNOS N-terminal peptide L (Ac-KEEKDINNNAKKT-NH2)] showed a Kd of 56.8 ± 11.2 nM. Ac-KEEKDINNNAKAT-NH2 [iNOS N-terminal peptide N (Ac-KEEKDINNNAKAT-NH2)] gave a Kd of 180 ± 39 nM. Work on Ac-KEEADINNNVKKT-NH2 [iNOS N-terminal peptide C (Ac-KEEADINNNVKKT-NH2)] yielded a Kd of 127 ± 23 nM. With Ac-KEEKDINNNVKAT-NH2 [iNOS N-terminal peptide M (Ac-KEEKDINNNVKAT-NH2)] the Kd was 29.8 ± 12.2 nM. In the case of Ac-KEEKAINNNVKKT-NH2 [iNOS N-terminal peptide E (Ac-KEEKAINNNVKKT-NH2)], the Kd is reported as 21600 ± 750 nM. Ac-KEEKDIQNNVKKT-NH2 [iNOS N-terminal peptide H (Ac-KEEKDIQNNVKKT-NH2)] showed a Kd of 40500 nM. In the case of Ac-KEEKDINANVKKT-NH2 [iNOS N-terminal peptide I (Ac-KEEKDINANVKKT-NH2)], the Kd is reported as 826 ± 20 nM. For Ac-KEEADINNNAKAT-NH2 [iNOS N-terminal peptide O (Ac-KEEADINNNAKAT-NH2)], the Kd was 311 ± 37 nM. Work on Ac-KEAKDINNNVKKT-NH2 [iNOS N-terminal peptide B (Ac-KEAKDINNNVKKT-NH2)] yielded a Kd of 14 ± 3 nM. Ac-KEAADINNNVKKT-NH2 [iNOS N-terminal peptide D (Ac-KEAADINNNVKKT-NH2)] showed a Kd of 65.4 ± 7.4 nM.
